For 8 compounds, MIC and MPC results are on record in ChEMBL document CHEMBL1133014, “Design, synthesis, and SAR of novel carbapenem antibiotics with high stability to Xanthomonas maltophilia oxyiminocephalosporinase type II” (2000).

Usually MIC stands for the least concentration at which growth counts as inhibited.

Common to all, as to format: functional
For experiment [1], the system named is Pseudomonas aeruginosa. The experiment in a line: In vitro antimicrobial activity against Pseudomonas aeruginosa 1101-75 was determined. Summed up:
(§1)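 MIC by agar dilution: organisms applied onto antibiotic-containing agar plates with a Steers-type replicator. MIC taken as the lowest concentration preventing visible growth, averaged from duplicate determinations (± standard error).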

The test system of experiment [2] is Pseudomonas aeruginosa. Description: Minimum protective concentration against beta-lactamase of Pseudomonas aeruginosa 18S-H. Summed up:
(§2)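 Minimum protective concentration taken as the lowest β-lactam concentration protecting a chromogenic indicator from β-lactamase hydrolysis within 1.0 h under standard conditions. Hydrolysis was read as a distinct red color. Compound stability without enzyme was checked at 37 °C in phosphate buffer, pH 6.5.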

Experiment [3] relates to Stenotrophomonas maltophilia. The experiment in a line: Minimum protective concentration against beta-lactamase of Xanthomonas maltophilia GN 12873 (CXase-I). Summed up:
as §2

For experiment [4], the system named is Staphylococcus aureus. Description: In vitro antimicrobial activity against Staphylococcus aureus 95 (methicillin-resistant strain) was determined. Summed up: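 Agar dilution MIC: organisms were deposited onto medicated agar plates with a Steers-type replicator. MIC was read as the lowest antibiotic concentration preventing visible growth. Values are averages of duplicate determinations with standard error.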

In a further experiment the test system is Escherichia coli. Description: In vitro antimicrobial activity against Escherichia coli ATCC 39188 was determined. Summed up: as §1
The subject of experiment [5] is Stenotrophomonas maltophilia. The experiment in a line: Minimum protective concentration against beta-lactamase of Xanthomonas maltophilia GN 12873 (CXase-II). The essentials:
as §2

In experiment [6] the test system is Pseudomonas aeruginosa. The experiment in a line: In vitro antimicrobial activity against Pseudomonas aeruginosa 18S-H was determined. Summed up: as §1
In a further experiment the test system is Klebsiella pneumoniae. The experiment in a line: In vitro antimicrobial activity against Klebsiella pneumoniae NCTC 418 was determined. The essentials:
as §1

Experiment [7] can be described thus: In vitro antimicrobial activity against Xanthomonas maltophilia GN 12873 in combination (1:1 w/w) with imipenem. The following applies: Stenotrophomonas maltophilia. Summed up:
as §1

For experiment [8], the system named is Staphylococcus aureus. Description: Minimum protective concentration against beta-lactamase of Staphylococcus aureus 95. Summed up:
as §2

The nature of experiment [9]: In vitro antimicrobial activity against Xanthomonas maltophilia GN 12873 was determined. The following applies: Stenotrophomonas maltophilia. The essentials:
as §1

Experiment [10] relates to Staphylococcus aureus. The experiment in a line: In vitro antimicrobial activity against Staphylococcus aureus FDA 209P was determined. The essentials:
as §1

Converted amounts (≈) assume the structure as drawn.

Regarding `O=C(Cc1ccccc1)N[C@@H]1C(=O)N2C(C(=O)O)=CC[C@H]12` (racemic), the minimum inhibitory concentration (MIC) was determined as 8.91 mg/L (≈ 31.1 µM) against Pseudomonas aeruginosa [1]; 30.7 mg/L (≈ 107 µM) in the experiment on Staphylococcus aureus [4]; 0.98 mg/L (≈ 3.42 µM) against Escherichia coli; 31.6 mg/L (≈ 110 µM) against Pseudomonas aeruginosa [6]; 1.92 mg/L (≈ 6.71 µM) in the experiment on Klebsiella pneumoniae; 2.15 mg/L in experiment [7]. The MIC amounted to 10.3 mg/L (≈ 35.9 µM) in experiment [9] and 0.12 mg/L (≈ 0.419 µM) with Staphylococcus aureus [10]. In addition, the MPC in the experiment on Pseudomonas aeruginosa [2] was 4.21 µg/mL; in experiment [3], 30 µg/mL; in [5] it was 33.6 µg/mL; in the experiment on Staphylococcus aureus [8], 3.45 µg/mL.

In the case of `COC(=O)CC1=C(C(=O)O)N2C(=O)[C@@H](NC(=O)Cc3ccccc3)[C@H]2C1` (racemic), the MIC with Pseudomonas aeruginosa [1] worked out at 1.8 mg/L (≈ 5.02 µM); with Staphylococcus aureus [4], 18.5 mg/L (≈ 51.7 µM); against Escherichia coli, 0.67 mg/L (≈ 1.87 µM); in the experiment on Pseudomonas aeruginosa [6] it was 21.3 mg/L (≈ 59.4 µM); against Klebsiella pneumoniae, 0.77 mg/L (≈ 2.15 µM); in experiment [7], 0.98 mg/L. In addition, the MIC in experiment [9] was determined as 5.97 mg/L (≈ 16.7 µM); with Staphylococcus aureus [10] it was 0.04 mg/L (≈ 0.112 µM). In addition, the MPC in the experiment on Pseudomonas aeruginosa [2] came out at 8.74 µg/mL; in [3], 30.4 µg/mL; in experiment [5] it was 35 µg/mL; in the experiment with Staphylococcus aureus [8] it was 6.87 µg/mL.

As for `O=C(Cc1ccccc1)N[C@@H]1C(=O)N2C(C(=O)O)=C(CCO)C[C@H]12` (racemic), the minimum inhibitory concentration (MIC) against Pseudomonas aeruginosa [1] is 3.51 mg/L (≈ 10.6 µM); against Staphylococcus aureus [4], 19.2 mg/L (≈ 58.2 µM); with Escherichia coli it was 0.75 mg/L (≈ 2.27 µM); in the experiment with Pseudomonas aeruginosa [6], 22.6 mg/L (≈ 68.5 µM); against Klebsiella pneumoniae, 0.88 mg/L (≈ 2.66 µM); in experiment [7] it was 0.77 mg/L. Moreover, the MIC in [9] came out at 6.73 mg/L (≈ 20.4 µM); against Staphylococcus aureus [10], 0.07 mg/L (≈ 0.212 µM). The MPC came to 6.98 µg/mL in the experiment with Pseudomonas aeruginosa [2], 36.7 µg/mL in [3], 42.1 µg/mL in experiment [5] and 7.18 µg/mL in the experiment with Staphylococcus aureus [8].

On to `CC(=O)OCCC1=C(C(=O)O)N2C(=O)[C@@H](NC(=O)Cc3ccccc3)[C@H]2C1` (racemic), for which the MIC was 2.87 mg/L (≈ 7.71 µM) in the experiment with Pseudomonas aeruginosa [1]; 14.9 mg/L (≈ 40.1 µM) in the experiment on Staphylococcus aureus [4]; 0.69 mg/L (≈ 1.85 µM) in the experiment on Escherichia coli; 17.2 mg/L (≈ 46.2 µM) in the experiment on Pseudomonas aeruginosa [6]; 1.08 mg/L (≈ 2.9 µM) in the experiment on Klebsiella pneumoniae; 0.39 mg/L in [7]. Further, the MIC in experiment [9] stood at 4.12 mg/L (≈ 11.1 µM); with Staphylococcus aureus [10], 0.05 mg/L (≈ 0.134 µM). Moreover, the MPC was 5.87 µg/mL with Pseudomonas aeruginosa [2], 27.5 µg/mL in experiment [3], 47.8 µg/mL in experiment [5] and 6.12 µg/mL in the experiment on Staphylococcus aureus [8].

In the case of `O=C(Cc1ccccc1)N[C@@H]1C(=O)N2C(C(=O)O)=C(C(=O)O)C[C@H]12` (racemic), the MIC against Pseudomonas aeruginosa [1] was found to be 5.63 mg/L (≈ 17 µM); against Staphylococcus aureus [4], 13.9 mg/L (≈ 42 µM); against Escherichia coli, 0.48 mg/L (≈ 1.45 µM); in the experiment with Pseudomonas aeruginosa [6] it was 28.2 mg/L (≈ 85.3 µM); against Klebsiella pneumoniae, 0.56 mg/L (≈ 1.7 µM); in experiment [7], 1.58 mg/L. In addition, the MIC amounted to 9.61 mg/L (≈ 29.1 µM) in experiment [9] and 0.03 mg/L (≈ 0.0908 µM) in the experiment on Staphylococcus aureus [10]. The MPC was determined as 2.38 µg/mL in the experiment with Pseudomonas aeruginosa [2], 25.5 µg/mL in experiment [3], 29.4 µg/mL in experiment [5] and 2.2 µg/mL in the experiment with Staphylococcus aureus [8].

On to `COC(=O)C1=C(C(=O)O)N2C(=O)[C@@H](NC(=O)Cc3ccccc3)[C@H]2C1` (racemic), for which the MIC was found to be 0.89 mg/L (≈ 2.58 µM) against Pseudomonas aeruginosa [1]; 8.3 mg/L (≈ 24.1 µM) against Staphylococcus aureus [4]; 0.2 mg/L (≈ 0.581 µM) against Escherichia coli; 12.1 mg/L (≈ 35.1 µM) against Pseudomonas aeruginosa [6]; 0.15 mg/L (≈ 0.436 µM) against Klebsiella pneumoniae; 2.01 mg/L in [7]. The MIC was found to be 12.1 mg/L (≈ 35.2 µM) in experiment [9] and 0.01 mg/L (≈ 0.029 µM) against Staphylococcus aureus [10]. Besides, the MPC in the experiment on Pseudomonas aeruginosa [2] turned out to be 1.02 µg/mL; in experiment [3], 14.6 µg/mL; in experiment [5], 16.7 µg/mL; in the experiment on Staphylococcus aureus [8], 0.98 µg/mL.

For `C[C@@H](O)[C@H]1C(=O)N2C(C(=O)O)=C(SCCNC=N)C[C@H]12.O` [IMIPENEM], the MIC against Pseudomonas aeruginosa [1] was 4.71 mg/L; against Staphylococcus aureus [4], 15.7 mg/L; with Escherichia coli, 0.35 mg/L; with Pseudomonas aeruginosa [6], 35.6 mg/L; in the experiment with Klebsiella pneumoniae it was 0.4 mg/L; in experiment [9], above 128 mg/L. For the same compound, the minimum inhibitory concentration (MIC) with Staphylococcus aureus [10] worked out at 0.02 mg/L. Moreover, the MPC came to 35.61 µg/mL in the experiment on Pseudomonas aeruginosa [2], 46.8 µg/mL in [3], 0.87 µg/mL in experiment [5] and 30.12 µg/mL in the experiment with Staphylococcus aureus [8].

As to `CC1(C)S[C@@H]2[C@H](NC(=O)Cc3ccccc3)C(=O)N2[C@H]1C(=O)O` [PENICILLIN G], the MIC was above 128 mg/L in the experiment on Pseudomonas aeruginosa [1]; above 128 mg/L against Staphylococcus aureus [4]; 2.87 mg/L (≈ 8.58 µM) in the experiment on Escherichia coli; above 128 mg/L in the experiment on Pseudomonas aeruginosa [6]; above 128 mg/L against Klebsiella pneumoniae; above 128 mg/L in experiment [9]. In the experiment with Staphylococcus aureus [10], this compound showed a minimal inhibitory concentration (MIC) of 0.51 mg/L (≈ 1.53 µM). For the same compound, the MPC in the experiment on Pseudomonas aeruginosa [2] was determined as 1.03 µg/mL; in experiment [3], 23.6 µg/mL; in [5] it was 28.8 µg/mL; in the experiment with Staphylococcus aureus [8], 1.85 µg/mL.
